In ChEMBL document CHEMBL1143391, “Design, synthesis, and evaluation of oxygen-containing macrocyclic peptidomimetics as inhibitors of HCV NS3 protease” (J Med Chem, 2009):

How the values were obtained:
[1] = Binding affinity to HCV NS3 protease by spectrophotometry; set-up: species or system Hepacivirus hominis
Summary of the method: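 Continuous assay with NS4A-tethered single-chain NS3 serine protease, read out chromogenically. Affinity reported as Ki*.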

[2] = tested on: Hepatitis C virus; assay: Antiviral activity against HCV RNA replication in human hepatoma cells by replicon assay; assay type: functional, organism-based, Hepacivirus hominis
[3] = Selectivity for HCV NS3 protease over human neutrophil elastase

Ki [1] [nM] | EC90 ([2]; read-out: EC90) [nM] | Ratio [3] | EC90 [2] [nM] | Structure (SMILES)
7 | 50 | 300 | – | C=CCNC(=O)C(=O)[C@@H]1CCCCCCCOC[C@H](NC(=O)N[C@H](CN2C(=O)CC(C)(C)CC2=O)C(C)(C)C)C(=O)N2C[C@H]3[C@@H]([C@H]2C(=O)N1)C3(C)C
18 | – | 350 | – | C=CCNC(=O)C(=O)[C@@H]1CCCCCCCOC[C@H](NC(=O)N[C@H](CN(C)S(=O)(=O)CC)C(C)(C)C)C(=O)N2C[C@H]3[C@@H]([C@H]2C(=O)N1)C3(C)C
21 | 100 | 140 | – | C=CCNC(=O)C(=O)[C@@H]1CCCCCCCOC[C@H](NC(=O)N[C@H](CN2CCC(C)(C)CC2=O)C(C)(C)C)C(=O)N2C[C@H]3[C@@H]([C@H]2C(=O)N1)C3(C)C
14 | 150 | 100 | – | C=CCNC(=O)C(=O)[C@@H]1CCCCCCCOC[C@H](NC(=O)N[C@H](CN(C)S(=O)(=O)c2cccs2)C(C)(C)C)C(=O)N2C[C@H]3[C@@H]([C@H]2C(=O)N1)C3(C)C
21 | 160 | 160 | – | C=CCNC(=O)C(=O)[C@@H]1CCCCCCCOC[C@H](NC(=O)N[C@H](CN2CCCCC2=O)C(C)(C)C)C(=O)N2C[C@H]3[C@@H]([C@H]2C(=O)N1)C3(C)C
3 | 30 | 1500 | – | C=CCNC(=O)C(=O)[C@@H]1CCCCCCCOC[C@H](NC(=O)N[C@H](CN2C(=O)C3CCC(C3)C2=O)C(C)(C)C)C(=O)N2C[C@H]3[C@@H]([C@H]2C(=O)N1)C3(C)C
15 | 80 | 300 | – | C=CCNC(=O)C(=O)[C@@H]1CCCCCCCOC[C@H](NC(=O)N[C@H](CN2C(=O)CN(C)CC2=O)C(C)(C)C)C(=O)N2C[C@H]3[C@@H]([C@H]2C(=O)N1)C3(C)C

More lines, now with the values behind:

Structure (SMILES) | Ki [1] [nM] | EC90 ([2]; read-out: EC90) [nM] | Ratio [3] | EC90 [2] [nM]
C=CCNC(=O)C(=O)[C@@H]1CCCCCCCOC[C@H](NC(=O)OC(C)(C)C)C(=O)N2C[C@H]3[C@@H]([C@H]2C(=O)N1)C3(C)C | 150 | – | – | –
CC(C)(C)OC(=O)N[C@@H]1C(=O)N2C[C@H]3[C@@H]([C@H]2C(=O)N[C@H](C(=O)C(N)=O)CCCCCCCCCC1(C)C)C3(C)C | 250 | – | – | –
C=CCNC(=O)C(=O)[C@@H]1CCCCCCC(=O)CC[C@H](NC(=O)OC(C)(C)C)C(=O)N2C[C@H]3[C@@H]([C@H]2C(=O)N1)C3(C)C | 320 | – | – | –
C=CCNC(=O)C(=O)[C@@H]1CCCCCCCO[C@@H](C)[C@H](NC(=O)N[C@H](CN2C(=O)CC(C)(C)CC2=O)C(C)(C)C)C(=O)N2C[C@H]3[C@@H]([C@H]2C(=O)N1)C3(C)C | 7 | – | 1400 | 40
C=CCNC(=O)C(=O)[C@@H]1CCCCCCCCC[C@H](NC(=O)OC(C)(C)C)C(=O)N2C[C@H]3[C@@H]([C@H]2C(=O)N1)C3(C)C | 36 | – | – | –
C=CCNC(=O)C(=O)[C@@H]1CCCCCCCO[C@@H](C)[C@H](NC(=O)N[C@H](CN2C(=O)CN(C)CC2=O)C(C)(C)C)C(=O)N2C[C@H]3[C@@H]([C@H]2C(=O)N1)C3(C)C | 6 | 60 | 1100 | –
CC(C)(C)OC(=O)N[C@H]1CS(=O)(=O)CCCCCCC[C@@H](C(=O)C(=O)NC2CC2)NC(=O)[C@@H]2[C@@H]3[C@H](CN2C1=O)C3(C)C | 670 | – | – | –
CC(C)(C)NC(=O)N[C@H](C(=O)N1C[C@H]2[C@@H]([C@H]1C(=O)NC(CC1CCC1)C(=O)C(N)=O)C2(C)C)C(C)(C)C (some centres undefined) [BOCEPREVIR] | 14 | 350 | 2200 | –
C=CCNC(=O)C(=O)[C@@H]1CCCCNC(=O)OCCC[C@H](NC(=O)OC(C)(C)C)C(=O)N2C[C@H]3[C@@H]([C@H]2C(=O)N1)C3(C)C | 660 | – | – | –
C=CCNC(=O)C(=O)[C@@H]1CCCCCCCOC[C@H](NC=O)C(=O)N2C[C@H]3[C@@H]([C@H]2C(=O)N1)C3(C)C | 400 | – | – | –
C=CCNC(=O)C(=O)[C@@H]1CCCCCCCO[C@@H](C)[C@H](NC(=O)N[C@H](CN2C(=O)C3CCC(C3)C2=O)C(C)(C)C)C(=O)N2C[C@H]3[C@@H]([C@H]2C(=O)N1)C3(C)C | 3 | 30 | 2800 | –
C=CCNC(=O)C(=O)[C@@H]1CCCCCCCO[C@@H](C)[C@H](NC(=O)N[C@H](CN2CCC(C)(C)CC2=O)C(C)(C)C)C(=O)N2C[C@H]3[C@@H]([C@H]2C(=O)N1)C3(C)C | 8 | 60 | 1300 | –
C=CCNC(=O)C(=O)[C@@H]1CCCCCCCOC[C@H](NC(=O)N[C@H](C(=O)C2CC2)C2CCCCC2)C(=O)N2C[C@H]3[C@@H]([C@H]2C(=O)N1)C3(C)C | 160 | – | 9 | –
